In brackets after ≈: the same amount, converted by molar mass. Some results are limits rather than exact numbers.

Broadly, the Ki is the dissociation constant of the complex between target and ligand, obtained from inhibition or displacement.

Data set [1] has as its system Mus musculus. Put plainly: Compound was evaluated for its effect ofHSV -2 induced mortality in mice measured as survivors/total (%) at the dose of 50 mg/kg per day; 3/10. Type of data set: functional. A digest of the protocol: (§1)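 Female Swiss mice, 16–18 g, anesthetized and inoculated intracerebrally with 10 LD50 of HSV 2 (G strain), then randomized into groups of 8–12. Dosing was ip, b.i.d. for 5 consecutive days, starting 1 h postinfection. Mortality was followed for 21 days. P values were from the two-tailed Fisher exact test for survivors and the Gehan-Wilcoxon test for mean survival time.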

For data set [2], the system named is Mus musculus. Put plainly: Compound was evaluated for its effect ofHSV -2 induced mortality in mice measured as survivors/total (%) at the dose of 25 mg/kg per day; 0/10. It is filed as functional. A digest of the protocol:
as §1

For data set [3], the species on record is Cavia porcellus. Put plainly: Compound (5%) was evaluated for its effect on (no. of areas = 4) mean area under lesion score-day curve in HSV-1 cutaneous infection of guinea pig; expressed as mean area under lesion score-day curve. It is filed as functional.
In data set [4] the test system is Vero. Put plainly: Compound was evaluated for antiviral activity against Herpes simplex virus (HSV) -2 (MS) in Vero cell cultures. Type of data set: functional. The conditions noted are these: Chlorocebus sabaeus, read-out: ID50 (the source's name). A digest of the protocol:
(§2)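 Vero cell cultures were infected with HSV-1 strain BWˢ or HSV-2 strain MS. Antiviral activity was read by the dye-uptake method. The 50% inhibitory dose (ID50) was obtained by linear regression.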

Data set [5] is filed under the species Cavia porcellus. The data set is described as follows: Compound (5%) was evaluated for its effect on (no. of areas = 4)maximum score in HSV-1 cutaneous infection of guinea pig; expressed as maximum score. It is filed as functional.
Data set [6] concerns Mus musculus. The data set is described as follows: Compound was evaluated for its effect ofHSV -2 induced mortality in mice measured as survivors/total (%) at the dose of 12.5 mg/kg per day; 2/10. Type of data set: functional. In a few lines:
as §1

Data set [7] relates to Mus musculus. Put plainly: Compound was evaluated for its effect on HSV -2 induced mortality in mice measured as mean survival time (MST) at the dose of 50 mg/kg per day. Type of data set: functional. In a few lines: as §1
The subject of data set [8] is Mus musculus. Put plainly: Compound was evaluated for its effect on HSV -2 induced mortality in mice measured as mean survival time (MST) at the dose of 12.5 mg/kg per day. Type of data set: functional. In a few lines: as §1
For data set [9], the species on record is Cavia porcellus. Put plainly: Compound (5%) was evaluated for its effect on (no. of areas = 4)mean peak lesion score in HSV-1 cutaneous infection of guinea pig; expressed as mean peak lesion score. It is filed as functional.
The subject of data set [10] is Mus musculus. Put plainly: Compound was evaluated for its effect on HSV -2 induced mortality in mice measured as mean survival time (MST) at the dose of 25 mg/kg per day. Type of data set: functional. In a few lines: as §1
The test system of data set [11] is Mus musculus. Put plainly: Compound was evaluated for its effect on HSV -2 induced mortality in mice measured as survivors/total (%) at the dose of 200 mg/kg per day; 6/12. Type of data set: functional. In a few lines:
as §1

Data set [12] deals with Vero. Put plainly: Compound was evaluated for antiviral activity against Herpes simplex virus (HSV) -1 (BW) in Vero cell cultures. As to conditions: Chlorocebus sabaeus, read-out: ID50 (the source's name). It is filed as functional. In a few lines:
as §2

The species entered for data set [13] is Cavia porcellus. The data set is described as follows: Compound (5%) was evaluated for its effect on (no. of areas = 4) time to start healing in HSV-1 cutaneous infection of guinea pig; expressed as time to start healing. Type of data set: functional.
The subject of data set [14] is Mus musculus. Put plainly: Compound was evaluated for its effect on HSV -2 induced mortality in mice measured as mean survival time (MST) at the dose of 100 mg/kg per day. Type of data set: functional. In a few lines:
as §1

Data set [15] deals with Mus musculus. The data set is described as follows: Compound was evaluated for its effect ofHSV -2 induced mortality in mice measured as survivors/total (%) at the dose of 100 mg/kg per day; 5/10. It is filed as functional. In a few lines:
as §1

Data set [16] concerns Mus musculus. The data set is described as follows: Compound was evaluated for its effect on HSV -2 induced mortality in mice measured as mean survival time (MST) at the dose of 200 mg/kg per day. It is filed as functional. A digest of the protocol:
as §1

Data set [17] has as its system Mus musculus. The data set is described as follows: Compound was evaluated for its effect of HSV -2 induced mortality in mice measured as survivors/total (%) at the dose of 12.5 mg/kg per day; 2/10. It is filed as functional. A digest of the protocol:
as §1

In data set [18] the test system is Mus musculus. The data set is described as follows: Compound was evaluated for its effect of HSV -2 induced mortality in mice measured as survivors/total (%) at the dose of 50 mg/kg per day; 5/10. It is filed as functional. In a few lines:
as §1

The species named for data set [19] is Cavia porcellus. Put plainly: Compound (5%) was evaluated for its effect on (no. of areas =3) time to start healing in HSV-1 cutaneous infection of guinea pig; expressed as time to start healing. Type of data set: functional.
The species entered for data set [20] is Cavia porcellus. Put plainly: Compound (5%) was evaluated for its effect on (no. of areas = 3) mean area under lesion score-day curve in HSV-1 cutaneous infection of guinea pig; expressed as mean area under lesion score-day curve. It is filed as functional.
Data set [21] relates to Mus musculus. Put plainly: Compound was evaluated for its effect of HSV -2 induced mortality in mice measured as survivors/total (%) at the dose of 100 mg/kg per day; 3/10. Type of data set: functional. In a few lines:
as §1

Data set [22] has as its system Mus musculus. The data set is described as follows: Compound was evaluated for its effect of HSV -2 induced mortality in mice measured as survivors/total (%) at the dose of 200 mg/kg per day; 6/10. It is filed as functional. In a few lines: as §1
The subject of data set [23] is Mus musculus. The data set is described as follows: Compound was evaluated for its effect of HSV -2 induced mortality in mice measured as survivors/total (%) at the dose of 25 mg/kg per day; 5/10. Type of data set: functional. In a few lines:
as §1

The species named for data set [24] is Cavia porcellus. Put plainly: Compound (5%) was evaluated for its effect on (no. of areas = 3)maximum score in HSV-1 cutaneous infection of guinea pig; expressed as maximum score. It is filed as functional.
The test system of data set [25] is Mus musculus. Put plainly: Compound was evaluated for its effect of HSV -2 induced mortality in mice measured as survivors/total (%) at the dose of 25 mg/kg per day; 3/9. Type of data set: functional. In a few lines:
as §1

In data set [26] the test system is Mus musculus. The data set is described as follows: Compound was evaluated for its effect of HSV -2 induced mortality in mice measured as survivors/total (%) at the dose of 50 mg/kg per day; 4/10. Type of data set: functional. In a few lines: as §1
Data set [27] concerns Mus musculus. Put plainly: Compound was evaluated for its effect of HSV -2 induced mortality in mice measured as survivors/total (%) at the dose of 100 mg/kg per day; 3/8. It is filed as functional. In a few lines:
as §1

In data set [28] the test system is Human alphaherpesvirus 1. Put plainly: Compound (5%) was evaluated for its effect on (no. of areas = 3)mean peak lesion score in HSV-1 cutaneous infection of guinea pig; expressed as mean peak lesion score. Type of data set: functional.
The species entered for data set [29] is Cavia porcellus. The data set is described as follows: Compound (5%) was evaluated for its effect on (no. of areas = 3) time to start healing in HSV-1 cutaneous infection of guinea pig; expressed as time to start healing. Type of data set: functional.
Substrate in data set [30]: NC1=NC(=O)C2N=CN(COCCO)C2=N1
As to conditions: Chlorocebus sabaeus; Vero.

Substrate in data set [31]: Cc1cn([C@@H]2O[C@H](CO)[C@@H](O)[C@@H]2F)c(=O)[nH]c1=O
The conditions noted are these: Chlorocebus sabaeus; Vero.

Substrate in data set [32]: O=c1[nH]c(=O)n([C@@H]2O[C@H](CO)[C@@H](O)[C@@H]2F)cc1I
The conditions noted are these: Chlorocebus sabaeus; Vero.

Take `CCc1cn([C@@H]2O[C@H](CO)[C@@H](O)[C@@H]2F)c(=O)[nH]c1=O`: the Activity in data set [1] was determined as 3%; in [2], 0%; in [3], 10; in data set [5] it was 3 days; in data set [6], 2%; in data set [9], 1.5. In addition, the Activity in data set [11] is 6%; in data set [13], 6.5 days; in [15] it was 5%. Besides, the IC50 in [4] was found to be 2.7 µg/mL (≈ 9.85 µM); in data set [12], 0.99 µg/mL (≈ 3.61 µM). Besides, the MST in data set [7] came out at 12 days; in [8] it was 8 days; in data set [10], 9 days; in data set [14], 18 days; in data set [16] it was 19 days.
`O=c1[nH]c(=O)n([C@@H]2O[C@H](CO)[C@@H](O)[C@@H]2F)cc1I` [FIALURIDINE]: the Activity is 2% in data set [17]; 5% in [18]; 4.67 days in [19]; 9.6 in [20]; 1 in data set [9]; 3% in data set [21]. Further, the Activity in data set [22] worked out at 6%; in [23], 5%; in data set [24], 3 days. For the same molecule, the IC50 in data set [4] stood at 0.64 µg/mL (≈ 1.72 µM); in data set [12], 0.96 µg/mL (≈ 2.58 µM). Besides, the MST was determined as 18 days in data set [7]; 10 days in data set [8]; 18 days in data set [10]; 13 days in [14]; 21 days in data set [16].
`NC1=NC(=O)C2N=CN(COCCO)C2=N1` (stereo not given): the Activity was 2% in data set [17]; 15.2 in data set [3]; 4 days in data set [5]; 3% in data set [25]; 2.5 in data set [9]; 4% in [26]. The Activity in [13] worked out at 6.25 days; in [27], 3%. Also, the values for the IC50 in [4] and in data set [12] were 1.1 µg/mL (≈ 4.88 µM) and 0.7 µg/mL (≈ 3.11 µM), respectively. In addition, the MST in data set [7] turned out to be 10 days; in data set [8], 8 days; in data set [10], 10 days; in [14], 13 days.
As for `Cc1cn([C@@H]2O[C@H](CO)[C@@H](O)[C@@H]2F)c(=O)[nH]c1=O` [5-METHYL-2'-FLUOROARAURACIL], the IC50 amounted to 0.13 µg/mL (≈ 0.5 µM) in data set [4] and 1.3 µg/mL (≈ 5 µM) in data set [12]. The Activity was determined as 0.75 in [28], 2.7 in data set [20], 5.33 days in data set [29] and 2.67 days in data set [24].

B1: Thymidine kinase, cytosolic (Homo sapiens), P04183 (protein)
chain: MSCINLPTVLPGSPSKTRGQIQVILGPMFSGKSTELMRRVRRFQIAQYKCLVIKYAKDTRYSSSFCTHDRNTMEALPACLLRDVAQEALGVAVIGIDEGQFFPDIVEFCEAMANAGKTVIVAALDGTFQRKPFGAILNLVPLAESVVKLTAVCMECFREAAYTKRLGTEKEVEVIGGADKYHSVCRLCYFKKASGQPAGPDNKENCPVPGKPGEAVAARKLFAPQQILQCSPAN
For the molecule B1, the Ki in data set [30] is greater than 4920 µM; in [31], 60 µM; in data set [32], 53 µM.

The record behind these values is ChEMBL document CHEMBL1123741 (J Med Chem, 1987).
